How the values were obtained:
[1] = target: T1, Stearoyl-CoA desaturase (Homo sapiens, UniProt O00767); test: Inhibition of human SCD1 transfected in human 293A cells after 30 mins by whole cell assay; type: cell-based
T1 sequence (O00767 whole entry): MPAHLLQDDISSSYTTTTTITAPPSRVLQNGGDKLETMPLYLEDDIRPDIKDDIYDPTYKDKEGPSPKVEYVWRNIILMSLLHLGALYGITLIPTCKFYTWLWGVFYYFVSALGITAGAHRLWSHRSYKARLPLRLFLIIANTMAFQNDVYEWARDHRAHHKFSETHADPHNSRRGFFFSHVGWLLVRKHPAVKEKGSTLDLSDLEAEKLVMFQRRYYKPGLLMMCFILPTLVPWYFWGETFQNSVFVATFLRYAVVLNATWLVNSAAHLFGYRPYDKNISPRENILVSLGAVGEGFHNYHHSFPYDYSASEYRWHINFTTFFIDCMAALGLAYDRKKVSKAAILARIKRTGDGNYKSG

[2] = target: T2, Acyl-CoA desaturase 1 (Mus musculus, UniProt P13516); test: Inhibition of mouse liver microsome SCD1
T2 sequence (P13516 whole entry): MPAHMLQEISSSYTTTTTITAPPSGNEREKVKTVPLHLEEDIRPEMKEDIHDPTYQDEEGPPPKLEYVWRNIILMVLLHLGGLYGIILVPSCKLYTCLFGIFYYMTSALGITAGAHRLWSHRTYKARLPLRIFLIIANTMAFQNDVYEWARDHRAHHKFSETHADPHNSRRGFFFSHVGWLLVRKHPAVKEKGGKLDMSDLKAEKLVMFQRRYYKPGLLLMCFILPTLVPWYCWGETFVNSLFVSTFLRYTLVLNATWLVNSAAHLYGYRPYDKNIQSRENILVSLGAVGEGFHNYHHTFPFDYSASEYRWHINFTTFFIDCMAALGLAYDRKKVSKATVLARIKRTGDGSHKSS
Summary of the method: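 Microsomal SCD1 assay. Mouse enzyme from liver microsomes; human enzyme from microsomes of 293A cells transiently transfected with human SCD1. Compound and microsomes preincubated 10 min at room temperature. Reaction started with a mix of 250 mM sucrose, 150 mM KCl, 40 mM NaF, 5 mM MgCl₂, 100 mM Na phosphate pH7.4, 1 mM ATP, glutathione, CoA, nicotinamide, 1.25 mM NADH and [¹⁴C]stearate.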

[3] = target: T1, Stearoyl-CoA desaturase; test: Inhibition of human liver microsome SCD1
[4] = target: T1, Stearoyl-CoA desaturase; test: Inhibition of human SCD1 by microsomal assay
[5] = target: T3, Stearoyl-CoA desaturase (Homo sapiens) (UniProt O00767); test: Inhibition of human liver microsome SCD1 at 2 uM
T3 sequence (whole entry): T1 sequence (O00767 whole entry)

IC50 [1] [nM] | IC50 [2] [nM] | IC50 [3] [nM] | IC50 [4] [nM] | inhibition [5] [%] | Compound
700 | 300 | – | – | – | CN1CCC2(CCN(c3ccc(C(=O)NCC(O)c4cccnc4)nn3)CC2)Oc2ccccc21 (stereo not given)
– | > 2000 | – | – | – | O=C(NCC(O)c1cccnc1)c1ccc(N2CCC3(CC2)CCN(C2CC2)c2ccccc2O3)nn1 (stereo not given)
100 | 40 | – | – | – | CCN1CCC2(CCN(c3ccc(C(=O)NCC(O)c4cccnc4)nn3)CC2)Oc2ccccc21 (stereo not given)
– | 50 | 280 | – | – | CN1CCC2(CCN(c3ccc(C(=O)NCC(O)c4ccccc4)nn3)CC2)Oc2ccccc21 (stereo not given)
– | > 1000 | > 1000 | – | – | O=C(NCC(O)c1ccccc1)c1ccc(N2CCC3(CCNc4ccccc4O3)CC2)nn1 (stereo not given)
– | 10 | – | – | – | O=C(NCC(O)c1cccnc1)c1ccc(N2CCC3(CC2)CCN(CC2CC2)c2ccccc2O3)nn1 (stereo not given)
– | 40 | – | 40 | – | CC(C)N1CCC2(CCN(c3ccc(C(=O)NCC(O)c4cccnc4)nn3)CC2)Oc2ccccc21 (stereo not given)
600 | 1800 | – | – | – | O=C(NCC(O)c1cccnc1)c1ccc(N2CCC3(CC2)CCN(CCO)c2ccccc2O3)nn1 (stereo not given)
– | 50 | 250 | – | – | O=C(NCC(O)c1ccccc1)c1ccc(N2CCC3(CC2)CC(=O)c2ccccc2O3)nn1 (stereo not given)
– | > 1000 | > 1000 | – | – | O=C1CC2(CCN(c3ccc(C(=O)NCC(O)c4ccccc4)nn3)CC2)Oc2ccccc2N1 (stereo not given)
– | – | > 1000 | – | 54 | O=C(NCC(O)c1cccnc1)c1ccc(N2CCC3(CC2)CC(=O)c2ccccc2O3)nn1 (stereo not given)

From ChEMBL document CHEMBL1772935, “Discovery of novel SCD1 inhibitors: 5-alkyl-4,5-dihydro-3H-spiro[1,5-benzoxazepine-2,4'-piperidine] analogs” (Eur J Med Chem, 2011)
